Active and inactive are the calls of the source. The calls are words filed in the database; no cut-off is given here.

In this experiment the target is T1, Cell division protein FtsZ (Staphylococcus aureus) (UniProt P0A031).
T1 sequence (whole entry): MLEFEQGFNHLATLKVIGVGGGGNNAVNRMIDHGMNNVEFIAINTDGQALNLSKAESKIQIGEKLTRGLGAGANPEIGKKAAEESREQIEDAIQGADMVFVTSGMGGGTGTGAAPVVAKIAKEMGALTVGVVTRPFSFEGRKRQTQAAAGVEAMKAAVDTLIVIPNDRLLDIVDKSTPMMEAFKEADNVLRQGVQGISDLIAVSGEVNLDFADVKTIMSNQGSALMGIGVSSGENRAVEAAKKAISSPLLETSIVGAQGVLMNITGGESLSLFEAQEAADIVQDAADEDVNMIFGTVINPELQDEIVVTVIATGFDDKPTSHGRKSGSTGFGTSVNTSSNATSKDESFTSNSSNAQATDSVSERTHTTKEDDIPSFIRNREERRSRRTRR
Briefly: Binding affinity to Staphylococcus aureus FtsZ expressed in Escherichia coli BL21 (DE3) at 40 uM by fluorescence anisotropy BoGTPgammaS competition assay. The essentials:
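Competition: 1 μM BODIPY-GTPγS with 0 or 5 μM SaFtsZ and compound at 0–40 μM in 50 mM Tris·HCl pH 7.4, 50 mM KCl, 2 mM magnesium acetate. After 5 min at 25 °C, anisotropy read at excitation 488 / emission 510 nm, 4 nm bandwidths, triplicate. Unlabeled GTP used as the positive control.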
Background: In fluorescence polarisation assays a small probe gives low polarisation when free and higher when bound to something large.

With `CC(C)(C)c1ccc(-c2cccc(CNC(=N)N)c2)cc1`, the outcome was inactive.

The values are drawn from ChEMBL document CHEMBL2176974, “A bactericidal guanidinomethyl biaryl that alters the dynamics of bacterial FtsZ polymerization” (J Med Chem, 2012).
